Only some compounds are listed: those with a hit (about 2.3% of all), similar ones and a draw of the others.
TRPC4 block – inhibitors of mouse TRPC4 channel, primary screen, Fluo4 calcium, HEK293 TRPC4beta/mu-opioid cells. Short transient receptor potential channel 4 (Mus musculus), Q9QUQ5. AID 2247, 2010. B-score at 10 µM. DAMGO-evoked Fluo4 calcium flux; stronger effect = lower value. 300,000 compounds, 0.39% hits;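 active = B-score over 3 SD under the library average, no early fluorescence shift, positive overall ratio signal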
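Test system – stable TRPC4beta/mu-opioid receptor HEK293 cells · Probe or stimulus – DAMGO, a submaximal dose followed by a maximal one · Dosing – one concentration per compound · Signal – Fluo4 calcium fluorescence by kinetic imaging, 5 s 1 Hz baseline · Evaluation – per-well B score of integrated baseline-normalized Fluo4 ratio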
TRPC4 act – activators of mouse TRPC4 channel, primary screen, Fluo4 calcium, HEK293 TRPC4beta/mu-opioid cells. 310,000 compounds, 0.49% hits. Short transient receptor potential channel 4 (Mus musculus), Q9QUQ5. B-score at 10 µM. Fluo4 calcium fluorescence; stronger effect = higher value. AID 2237, 2010;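 active = B-score above 5 SD of library B-scores, and initial fluorescence ratio not above library mean plus 5 SD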;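 also: positive B-score marks a calcium rise read as TRPC4 activation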
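Assay system – TRPC4beta and mu-opioid receptor HEK293 stable cells · Measured by – Fluo4 fluorescence, kinetic · Schedule – dye loading 45 min room temperature, 110 s kinetic read · Read-out – B-scored integrated calcium fluorescence ratio · Controls – buffer and maximal DAMGO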
TRPC6 act – mouse TRPC6 channel activators, primary screen, cell-based, HEK293, membrane potential dye; HEK293-TRPC6 membrane potential dye fluorescence; stronger effect = higher value; B-score at 10 µM; 310,000 compounds, 0.13% hits; AID 2550, 2010;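 active = B-score of the integrated fluorescence ratio above library mean plus 3 SD, and starting fluorescence ratio within library mean plus 5 SD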;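 also: higher score means more depolarization so channel activation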
Target sequence (Q61143 whole entry, looked up): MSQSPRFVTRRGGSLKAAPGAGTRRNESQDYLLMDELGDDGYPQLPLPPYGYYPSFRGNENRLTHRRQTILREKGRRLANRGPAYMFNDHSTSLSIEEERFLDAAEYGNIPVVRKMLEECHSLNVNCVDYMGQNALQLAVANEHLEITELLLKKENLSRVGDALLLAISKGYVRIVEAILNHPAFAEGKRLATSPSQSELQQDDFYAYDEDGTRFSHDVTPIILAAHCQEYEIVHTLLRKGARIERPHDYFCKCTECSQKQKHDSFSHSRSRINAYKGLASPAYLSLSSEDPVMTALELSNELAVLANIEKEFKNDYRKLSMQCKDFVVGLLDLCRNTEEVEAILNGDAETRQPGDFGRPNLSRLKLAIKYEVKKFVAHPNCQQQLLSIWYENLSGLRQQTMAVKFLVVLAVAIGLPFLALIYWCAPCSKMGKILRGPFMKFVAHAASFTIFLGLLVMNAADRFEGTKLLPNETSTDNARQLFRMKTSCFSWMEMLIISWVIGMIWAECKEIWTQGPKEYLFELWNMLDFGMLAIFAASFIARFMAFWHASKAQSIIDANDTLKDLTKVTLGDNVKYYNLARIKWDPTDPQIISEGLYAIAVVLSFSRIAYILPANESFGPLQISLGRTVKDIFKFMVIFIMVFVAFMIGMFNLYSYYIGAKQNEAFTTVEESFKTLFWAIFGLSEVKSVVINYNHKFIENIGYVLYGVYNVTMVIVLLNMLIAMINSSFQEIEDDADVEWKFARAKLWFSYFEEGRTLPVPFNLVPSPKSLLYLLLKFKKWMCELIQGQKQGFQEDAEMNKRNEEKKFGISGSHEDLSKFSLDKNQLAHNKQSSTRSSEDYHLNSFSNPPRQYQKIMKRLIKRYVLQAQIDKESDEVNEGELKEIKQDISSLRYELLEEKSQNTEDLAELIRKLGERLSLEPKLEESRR
TRPC6 inhibitor – mouse TRPC6 channel inhibitors, primary screen, cell-based, HEK293, membrane potential dye; ACh-evoked depolarization; stronger effect = lower value; Short transient receptor potential channel 6 (Mus musculus), Q61143; 310,000 compounds, 1.1% hits; B-score at 10 µM;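 active = B-score under library mean minus 3 SD, initial fluorescence not abnormally high, positive integrated signal ratio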;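 also: B-score derived from integrated fluorescence ratio over the kinetic read; more negative B-score means stronger inhibition of depolarization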
TRPC4 PAM – positive allosteric modulators of TRPC4, primary screen, cell-based, mouse TRPC4beta, HEK293 mu-opioid, Fluo-4 calcium; DAMGO EC20, Fluo-4 Ca2+ flux; stronger effect = higher value; B-score at 10 µM; Short transient receptor potential channel 4 (Mus musculus), Q9QUQ5; 310,000 compounds, 0.42% hits;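 active = B-score of calcium response area above 5 SD of library B-scores, with initial fluorescence ratio within 5 SD of library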;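 also: B-score of integrated fluorescence ratio over time as area under calcium response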
TRPC4 sel inh 2 – mouse TRPC4 off-target activity of TRPC6 inhibitors, second screen. inhibition, % at 10 µM. HEK293 TRPC4/MOR, membrane potential dye fluorescence; channel activated by saturating DAMGO dose. shares compounds with TRPC6 inhibitor. 920 compounds, 42% hits. AID 2776;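 active = compounds whose fluorescence signal differed from control wells by over 3 SD, either direction, in both duplicate plates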
TRPC4 spec – mouse TRPC4 modulation by TRPC6 hits, confirmation, selectivity assay for TRPC6 inhibitor project, cell-based, HEK293 TRPC4/mu-opioid, membrane potential dye | activity change, negative = inhibition, % at 10 µM | AID 2777, 2010 | 920 compounds, 61% hits | membrane potential fluorescence | shares compounds with TRPC6 inhibitor;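 active = rise or fall in signal beyond 3 SD of buffer-only wells in both replicate plates, either sign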;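 also: integrated kinetic ratio of fluorescence range over baseline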
HEK293 MPD ctr 2-1 – nonspecific membrane potential effects, parental HEK293, confirmation, counter-screen for TRPC6 inhibitor project, cell-based, second counter screen; shares compounds with TRPC6 inhibitor; parental HEK293 membrane potential dye fluorescence; maximal acetylcholine challenge after compound addition; signal change vs control, % at 10 µM; 920 compounds, 31% hits;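 active = membrane potential signal moving either way by over 3 SD of the maximum-effect control, in both duplicate plates, meaning non-specific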
HEK293 MPD ctr-1 – membrane potential modulation in parental HEK293, confirmation, counter-screen for TRPC6 inhibitor project, cell-based. shares compounds with TRPC6 inhibitor. parental HEK293 membrane potential dye fluorescence. membrane potential signal change, % at 10 µM. 920 compounds, 60% hits;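 active = membrane potential signal shifting up or down by more than 3 SD of buffer-only wells, on both duplicate plates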
HEK293 MPD ctr-2 – parental HEK293 membrane potential modulation, confirmation, counter-screen for TRPC6 modulator project, cell-based | membrane potential signal change, % at 10 µM | AID 488924, 2010 | shares compounds with TRPC6 inhibitor | 2,400 compounds, 51% hits | membrane potential dye fluorescence;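 active = membrane potential signal moves up or down beyond 5 SD from buffer-only wells, on both duplicate plates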
HEK293 MPD ctr 2-2 – second counter-screen for TRPC6 modulators: effect in parental HEK293 cells; shares compounds with TRPC6 inhibitor; membrane potential dye fluorescence; after compound, maximal acetylcholine stimulation; inhibition, % at 10 µM; 2,400 compounds, 14% hits; AID 488926;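 active = membrane potential signal drops by more than 5 SD from the mean control signal, in both duplicate plates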;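 also: plate controls were acetylcholine ECmax control wells for no effect and buffer only wells for full effect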
TRPC4/MOR mod – TRPC4 modulation by TRPC6 hit compounds, confirmation, selectivity assay for TRPC6 modulator project, cell-based, HEK293 TRPC4/mu-opioid, membrane potential dye, mouse. shares compounds with TRPC6 inhibitor. membrane potential fluorescence. percent change from control (negative = decrease, positive = increase), % at 10 µM. 2,400 compounds, 69% hits. AID 488927, 2010;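 active = membrane potential signal moved up or down beyond 5 SD of buffer control wells, in both duplicate plates, actives on both sides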;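 also: plate controls were assay buffer wells for no effect and DAMGO maximal-effect wells for full effect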
TRPC4 ctr inh 2 – second selectivity test of TRPC6 modulators against mouse TRPC4 | shares compounds with TRPC6 inhibitor | HEK293 TRPC4/mu-opioid, membrane potential dye fluorescence; stimulated with maximal-effect DAMGO | inhibition, % at 10 µM | 2,400 compounds, 55% hits | AID 488928;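 active = drop in membrane potential signal beyond 5 SD of the control wells in both duplicate plates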;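 also: TRPC4 counter screen for TRPC6 hits run under conditions tuned for TRPC6 not TRPC4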
TRPC6 block conf – mouse TRPC6 channel inhibitors, confirmation, HEK293 cells, membrane potential dye, duplicate; shares compounds with TRPC6 inhibitor; ACh-evoked depolarization; inhibition, % at 10 µM; 3,300 compounds, 43% hits;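 active = fluorescence ratio falls more than 5 SD below the full-stimulation control mean, in both duplicate runs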;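 also: integrated fluorescence ratio of peak minus minimum over baseline after agonist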
TRPC6 act conf – mouse TRPC6 channel activators, confirmation, HEK293 cells, membrane potential dye, duplicate. shares compounds with TRPC6 inhibitor. HEK293-TRPC6 membrane potential dye fluorescence, FDSS. activation, % at 10 µM. 2,800 compounds, 11% hits. AID 488961, 2010;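 active = ratio signal rise beyond 5 SD above unstimulated control wells' mean, seen in both duplicate runs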;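 also: plate controls were buffer EC0 wells for no effect and acetylcholine ECmax response for full effect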
* marks the source's active call; other numbers are inactive results; i = inactive; · = not tested or not shown; + = active, no number.

SMILES | TRPC4 block | TRPC4 act | TRPC6 act | TRPC6 inhibitor | TRPC4 PAM | HEK293 MPD ctr-2 | HEK293 MPD ctr 2-2 | TRPC4/MOR mod | TRPC4 ctr inh 2 | TRPC6 block conf | TRPC6 act conf | others
O=C(NCc1ccccc1Cl)c1ccc(CSc2nc3ccncc3[nH]2)cc1 | i | i | i | i | i | · | · | · | · | · | ·
O=C1/C(=C\c2cc([N+](=O)[O-])ccc2O)SC(=S)N1Cc1ccc(Cl)cc1 | i | 137* | 51* | i | 21* | + | i | 284%* | i | i | 178%*
COCCCNC(=O)c1cc2c(=O)n3cccc(C)c3nc2n(C(C)C)c1=N | i | i | i | -5* | i | i | 67%* | i | 30%* | 45%* | i
Cc1cc(C)n(C(=O)/C(C#N)=N\Nc2ccccc2[N+](=O)[O-])n1 | i | i | i | i | i | · | · | · | · | · | ·
Cn1c(=O)c2c(nc(N3CCCCCC3)n2CC(O)COc2ccccc2)n(C)c1=O (centres undefined) | i | i | i | i | i | · | · | · | · | · | ·
Cc1nc(NC(=O)c2ccc(Cl)cc2)nc2cc3c(cc12)OCO3 | i | i | i | i | i | · | · | · | · | · | ·
CC[n+]1c(C)sc2c3ccsc3ccc21 | i | i | i | -6.3* | i | -184%* | i | -32%* | i | i | i
COc1ccc(NC(=O)COc2coc(CN3c4ccccc4CC3C)cc2=O)cc1 (centres undefined) | i | i | i | i | i | · | · | · | · | · | ·
Fc1ccc([C@@H]2CCNC[C@H]2COc2ccc3c(c2)OCO3)cc1 | i | 142* | i | -5.3* | i | i | 64%* | 39%* | 95%* | 72%* | i | TRPC4 sel inh 2=14%*;TRPC4 spec=47%*;HEK293 MPD ctr 2-1=i;HEK293 MPD ctr-1=0.5%*
C/C(=N\N(c1ccccc1)c1ccccc1)c1ccc(O)cc1 | i | i | i | i | i | · | · | · | · | · | ·
CN1CCC(=O)N([C@H](CSc2ccccc2)Cc2ccccc2)CC1 | i | i | i | i | i | · | · | · | · | · | ·
CCN1CCCC1CNC(=O)c1ccccc1Cl (centres undefined) | i | i | i | i | i | · | · | · | · | · | ·
COCc1ccc(CN2CCCC(CO)(Cc3cccc(Cl)c3)C2)o1 (centres undefined) | i | i | i | i | i | · | · | · | · | · | ·
Cc1cccn2c(=O)c3cc(C(N)=S)c(=N)n(CCCOC(C)C)c3nc12 | i | i | i | -7.3* | i | · | · | · | · | i | i | TRPC4 sel inh 2=i;TRPC4 spec=-19%*;HEK293 MPD ctr 2-1=i;HEK293 MPD ctr-1=-408%*
COc1ccc2ccccc2c1CNC(C)CCc1ccccc1 (centres undefined) | i | i | i | -7.8* | i | · | · | · | · | 53%* | · | TRPC4 sel inh 2=34%*;TRPC4 spec=90%*;HEK293 MPD ctr 2-1=i;HEK293 MPD ctr-1=56%*
COc1cnc(-c2ccccn2)nc1Oc1cccc(Cl)c1 | i | i | i | -5.5* | i | i | i | i | i | i | i
O=C(c1ccccc1F)N1CCN(C(=O)C(c2ccccc2)c2ccccc2)CC1 | i | i | i | i | i | · | · | · | · | · | ·
COc1ccc(-c2csc(NC(=O)c3ccccc3NS(=O)(=O)c3ccc(F)c(F)c3)n2)cc1 | i | i | i | -5.3* | i | i | i | -15%* | 56%* | 64%* | i
Cc1cc(NC(=O)CCC(=O)N(C2CC2)C2(C(=O)NC3CCCC3)CCC(C)CC2)no1 (centres undefined) | i | i | i | -5.1* | i | i | i | 18%* | i | i | ·
CN(C(=O)c1nn(C)c2c1CS(=O)(=O)c1ccccc1-2)c1cccc(Cl)c1 | i | i | i | -5.6* | i | 98%* | i | 21%* | i | 50%* | ·
Cc1c(C)n(Cc2ccccc2)c2ncnc(NCCCN(C)C)c12 | i | i | i | -6* | i | -102%* | i | -20%* | 54%* | 42%* | i
CCN(CC)c1nc2ccccc2c(N)c1-c1ccccc1 | -7* | i | i | -6.9* | i | · | · | · | · | i | i | TRPC4 sel inh 2=42%*;TRPC4 spec=14%*;HEK293 MPD ctr 2-1=i;HEK293 MPD ctr-1=9.3%*
CCc1cc(=O)oc2cc(C)cc(OC(C)C(=O)NCCN3CCOCC3)c12 (centres undefined) | i | i | i | i | i | · | · | · | · | · | ·
